According to ChEMBL document CHEMBL3272052, “Imidazo[1,2-a]-s-triazine nucleosides. Synthesis and antiviral activity of the N-bridgehead guanine, guanosine, and guanosine monophosphate analogues of imidazo[1,2-a]-s-triazine” (J Med Chem, 1978):
The source made the active and inactive calls. No cut-off for these calls is given here.

How the values were obtained:
Format in all cases: functional, organism-based
[1] = test system: Enterovirus; experiment: Antiviral activity against Rhinovirus 13 infected in human KB cells assessed as inhibition of virus-induced cytopathic effect after 72 hrs by microscopic analysis relative to control
Method in brief: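 KB (human nasopharyngeal carcinoma) monolayers, 19-24 h old, were infected with 320 CCID50 of virus. Compound was added within 15 min at one-half-log dilutions from 1000 to 1 µg/mL. After 72 h at 37 °C, CPE and cytotoxicity were scored microscopically (0-4). The virus rating sums the control-minus-treated CPE scores over all levels, halving any level showing partial toxicity.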

[2] = test system: Enterovirus; experiment: Antiviral activity against Rhinovirus 8 infected in human KB cells assessed as inhibition of virus-induced cytopathic effect after 72 hrs by microscopic analysis relative to control
[3] = test system: Enterovirus; experiment: Antiviral activity against Rhinovirus 2 infected in human KB cells assessed as inhibition of virus-induced cytopathic effect after 72 hrs by microscopic analysis relative to control
[4] = test system: Enterovirus; experiment: Antiviral activity against Rhinovirus 1A infected in human KB cells assessed as inhibition of virus-induced cytopathic effect after 72 hrs by microscopic analysis relative to control
[5] = test system: Enterovirus; experiment: Antiviral activity against Rhinovirus 30 infected in human KB cells assessed as inhibition of virus-induced cytopathic effect after 72 hrs by microscopic analysis relative to control

SMILES	inhibition [1]	inhibition [2]	inhibition [3]	inhibition [4]	inhibition [5]
O=c1[nH]c(=O)n2ccnc2[nH]1	inactive				
Nc1nc(=O)n2ccn([C@@H]3O[C@H](COP(=O)(O)O)[C@@H](O)[C@H]3O)c2n1	inactive	inactive	Active	inactive	inactive
Nc1nc(=O)n2ccn([C@@H]3O[C@H](COC(=O)c4ccccc4)[C@@H](OC(=O)c4ccccc4)[C@H]3OC(=O)c3ccccc3)c2n1	inactive				
NC(=O)c1ncn([C@@H]2O[C@H](CO)[C@@H](O)[C@H]2O)n1	Active	Active	Active	Active	Active
Nc1nc(=O)n2cc[nH]c2n1	Active	Active	Active	Active	Active
O=c1nc2n([C@@H]3O[C@H](CO)[C@@H](O)[C@H]3O)ccn2c(=O)[nH]1	inactive				
Nc1nc(=O)n2ccn([C@@H]3O[C@H](CO)[C@@H](O)[C@H]3O)c2n1	inactive	inactive	Active	Active	inactive
